# HNF4A DNA FP = change in binding of human HNF4 alpha to DNA | P41235 | HNF4a-FITC DNA binding, fluorescence polarization, 1 h | activity change, % at 10 µM | 360,000 compounds, 0.3% hits | AID 1224865; in the data active = activity change above about 30%, passing the limit was not always enough
# aDG glyco up = increases alpha dystroglycan glycosylation. Pro5-aDG cells, alpha-DG glycosylation AlphaScreen (IIH6); 0% Pro5, 100% B10-LARGE cell signal. activation, % at 10 µM. 360,000 compounds, 0.22% hits;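 active = activation of at least 8% versus controls, or a plate z-score of at least 8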;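 also: Pro5 are CHO cells carrying HIG-tagged alpha-DG that lacks glycosylation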
# NR1D1 modulator = modulators of human Rev-erb alpha DNA binding | P20393 | Rev-erbα–FITC-DNA binding, fluorescence polarization, 90 min | activity, % at 10 µM | 370,000 compounds, 0.79% hits | AID 1259318;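 active = activity above about 14%, limit read from the data; passing the limit was not always enough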
# CSN deneddyl inh = inhibitors of human CSN-mediated cullin deneddylation. Purified CSN, SCF-Nedd8-OG deneddylation, fluorescence polarization. 360,000 compounds, 0.38% hits. Q92905. AID 651999. inhibition, % at 12.5 µM;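 active = pattern-corrected inhibition above about 35%, with an unprinted fluorescence ratio check between 0.5 and 1.5, limit read from the data, passing the limit was not always enough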
# Target sequence (Q92905 whole entry, looked up, one chain of several): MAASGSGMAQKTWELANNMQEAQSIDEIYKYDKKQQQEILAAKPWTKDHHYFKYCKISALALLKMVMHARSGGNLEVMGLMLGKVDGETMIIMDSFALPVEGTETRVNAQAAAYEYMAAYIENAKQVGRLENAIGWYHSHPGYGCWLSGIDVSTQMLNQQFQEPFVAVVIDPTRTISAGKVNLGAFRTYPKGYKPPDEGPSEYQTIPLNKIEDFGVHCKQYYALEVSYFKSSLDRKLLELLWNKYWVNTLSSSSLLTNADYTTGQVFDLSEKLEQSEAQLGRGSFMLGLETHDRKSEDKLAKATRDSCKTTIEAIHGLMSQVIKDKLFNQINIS
#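 Assay system: Purified human Csn5 enzyme expressed in HEK293T cells | Amount: Enzyme 0.24 nM | Measured by: Fluorescence polarization readout | Medium: Tris/NaCl/DTT buffer, pH 7.5 | Compound dosing: One concentration, 12.5 µM, 0.25% DMSO | Times: 90 min incubation of compound, enzyme and substrate at room temperature | Control set: no-enzyme wells high, enzyme-with-substrate wells low | Read-out: % inhibition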
# HNF4A confirm = change in binding of human HNF4 alpha to DNA, retest | shares compounds with HNF4A DNA FP | HNF4A-FITC DNA binding, fluorescence polarization, 1 h | activity change, % at 12.5 µM | 210 compounds, 99% hits; call rule not given here
# Rev-erbA confirm = Rev-erb alpha (human) modulation, hit confirmation; shares compounds with NR1D1 modulator; Rev-erb alpha FITC-DNA binding, fluorescence polarization, 90 min; activation, % at 25 µM; 3,000 compounds, 61% hits;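 active = activation at or above a set limit, or at least 3 SD above the negative control mean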
# RORg DNA counter = affects RORgamma DNA binding in a Rev-erb alpha counter-screen; shares compounds with NR1D1 modulator; purified RORgamma protein-FITC-DNA binding, fluorescence polarization; IC50, µM; 910 compounds, 8% hits; AID 1259320;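 active = Compounds whose fitted half-maximal concentration for disrupting protein-DNA binding is below 10 micromolar; the record names Rev-erb in its text, so the target is in doubt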
# A number is an active result; i = inactive; nt = no result given; + = active, no number. Most compounds without a hit are left out; they make up all but 1.5% or so of the library.
SMILES,HNF4A DNA FP,aDG glyco up,NR1D1 modulator,CSN deneddyl inh,Rev-erbA confirm,others
Cc1cccc(-c2nc3c(c(=O)c4ccccc4n3C)c(=O)n2-c2ccccc2)c1,i,i,39.9,i,29.3,
O=C(N[C@H]1C[C@@H]2O[C@H](CO)CC[C@@H]2O[C@@H]1CCc1ccc(-c2cccnc2)cc1)c1cccc(F)c1,nt,nt,i,nt,nt,
Cc1cc(=O)oc2cc(NC(=O)c3cccc(F)c3)ccc12,41.2,i,49.5,41.8,59.8,HNF4A confirm=34.8;RORg DNA counter=i
CC1(Cc2ccccc2OC(F)(F)F)C(=O)Nc2ccc(-c3ccsc3)cc21 (stereo not drawn),i,i,72,i,90,RORg DNA counter=i
CNC(C)[C@@H]1CC[C@@H](N)[C@@H](O[C@@H]2[C@H](O)[C@@H](O[C@@H]3OC[C@](C)(O)[C@H](NC)[C@H]3O)[C@H](N)C[C@@H]2N)O1 (stereo partly drawn),nt,nt,i,nt,nt,
CC(=O)OCCc1[nH]c2ccccc2c1C,i,i,i,i,nt,
NC(=Nc1cccc(F)c1)NC(=O)OCc1ccccc1,nt,nt,i,nt,nt,
O=c1oc(C2(O)CCCCC2)cc2ccccc12,i,i,i,i,nt,
COc1ccc(OC)c(N)c1,i,i,i,i,nt,
Cc1c(CCOC(=O)CC23CC4CC(CC(C4)C2)C3)sc[n+]1CC(=O)c1ccccc1,i,i,i,i,nt,
CCc1nnc(NC(=O)c2oc3ccc(Br)cc3c2C)s1,i,i,41.5,i,40.5,RORg DNA counter=i
Cc1cccc(NC(=O)c2cc(S(=O)(=O)N3CCCC3)cn2C)c1,i,i,i,i,nt,
O=C(Cc1cccs1)N[C@H]1C(=O)N2C(C(=O)O)=C(C[n+]3ccccc3)CSC12 (stereo partly drawn),nt,nt,i,nt,nt,
COc1ccc(C(=O)c2ccc(N3CCN(C(=O)c4ccc(F)cc4)CC3)c(F)c2)cc1Br,i,i,27.6,i,23.8,
O=C(COC(=O)c1ccccc1C(=O)c1ccc(Cl)cc1)NC(c1ccccc1)c1ccccc1,i,i,35.3,i,i,
COc1ccc(C)cc1NC(=O)c1sc2ncn(CC(=O)N3CCCCC3)c(=O)c2c1C,i,i,29.4,i,24.0,
Cc1cc(-c2ccc(C(C)C)c(S(=O)(=O)N3CCN(c4ccccc4)CC3)c2)on1,i,i,i,i,nt,
CC1(Cc2cc(Cl)ccc2C(F)(F)F)C(=O)Nc2ccc(OC(F)(F)F)cc21 (stereo not drawn),i,i,nt,i,nt,
O=C1c2cccc3c(N4CCCCC4)ccc(c23)C(=O)N1CCO,i,i,47.0,i,33.3,RORg DNA counter=i
COc1cc(/C=C(\C#N)C(=O)Nc2cc(C(F)(F)F)ccc2Cl)ccc1OCC(=O)Nc1cccc(C(F)(F)F)c1,i,i,34.0,i,19.0,
CCN(CC)c1ccc(N=Nc2ncn[nH]2)cc1,i,i,26.4,i,26.5,
N#Cc1ccc(-c2ccccc2)nc1SCC(=O)c1cccc(Cl)c1,i,i,38,i,18,
COc1ccccc1C(=O)n1ccc2ccc(-c3ccc4ccn(Cc5ccccc5)c4c3)cc21,nt,nt,i,nt,nt,
Cc1n[nH]c(C)c1N1C(=O)c2cccc3c(N4CCCCCC4)ccc(c23)C1=O,i,i,93.5,i,90.2,RORg DNA counter=i
COC(=O)CN1C(=S)N(c2ccc(OC)cc2)C(=O)/C1=C/c1ccc(OC)cc1,i,i,i,i,nt,
SMILES,HNF4A DNA FP,aDG glyco up,NR1D1 modulator,CSN deneddyl inh,Rev-erbA confirm,others
COc1ccc(CNC(=O)CN2C(=O)C3CCCN3c3ncc(Cl)cc32)cc1 (stereo not drawn),i,i,42.9,i,36.3,
C[C@]12C=CC(=O)C=C1CCC1C2[C@@H](O)C[C@@]2(C)C1CC[C@]2(O)C(=O)CO (stereo partly drawn),nt,nt,i,nt,nt,
Cc1sc2ncnc(N3CCC(C(=O)Nc4nnc(CC(C)C)s4)CC3)c2c1C,i,i,17.0,i,i,
Cc1ccc2[nH]c(=O)c(CN(C(=O)c3cccs3)c3ccccc3)cc2c1,i,i,52,i,96,RORg DNA counter=i
CCCC(=O)N1CCC[C@]2(CC[C@@H](CCC(C)=O)O2)C1,nt,nt,i,nt,nt,
CN(C)c1ccc(P(=O)(Nc2ccc([N+](=O)[O-])cc2)N2CCOCC2)c(NC(=O)c2cccs2)c1 (stereo not drawn),i,i,i,i,nt,
Cc1ccccc1CNS(=O)(=O)c1ccccc1[N+](=O)[O-],i,i,i,i,nt,
O=[N+]([O-])c1ccc(-c2nc(Nc3cccc(O)c3)c3ccccc3n2)cc1,i,i,28.0,i,i,
COc1ccc(C(=O)Nc2ccc(NC(=O)c3cc(OC)c(OC)c(OC)c3)cn2)cc1,i,i,20,i,i,
Cn1c(-c2ccccc2)c(Sc2ccccc2)c2cc(-c3ccc4[nH]ccc4c3)ccc21,i,i,i,i,nt,
Clc1ccc(-c2cn(-c3nc4ccccc4s3)nn2)cc1,i,i,19.4,i,i,
C=CCN1C(=O)/C(=C2/Sc3ccc(OC)cc3N2C)SC1=Nc1cccc(O)c1,47.4,i,15.9,i,i,HNF4A confirm=69.5
Cc1ccccc1OCC(=O)Nc1sc2c(c1C#N)CC(C)(C)NC2(C)C,i,i,i,i,nt,
CCCNCC(O)Cn1c2ccccc2n2c(=O)cc(C)c(C#N)c12 (stereo not drawn),i,i,i,i,nt,
CCCC[C@@H]1CNCCN1CCc1cccc(F)c1,i,i,i,i,nt,
Cn1c(C(=O)NC2CCCCC2)cc2c(=O)n(C)c3ccccc3c21,i,i,i,i,nt,
CCCCOc1cccc(C2C(C(=O)c3ccc(C)o3)=C(O)C(=O)N2c2nnc(C)s2)c1 (stereo not drawn),i,i,18.1,i,17.6,
N#CC(C#N)=C1C=C2C=C(N3CCOCC3)CCC2CC1 (stereo not drawn),i,i,304.8,i,111.1,RORg DNA counter=i
Cc1cc(C)cc(Nc2nc3c(S(=O)(=O)c4ccccc4)nnn3c3ccccc23)c1,i,i,52,i,i,
Cc1cc2cc(CN(Cc3ccco3)C(=O)C3CCCCC3)c(=O)[nH]c2cc1C,i,i,43,i,44,
C#CCOCCOCCOCCNc1nc(N2CCN(C(=O)C([C@@H](C)O)n3cc([C@@H](N)CCCCN)nn3)CC2)nc(N2CCN(C(=O)C([C@@H](C)O)n3cc([C@@H](N)CCCCN)nn3)CC2)n1 (stereo partly drawn),i,i,i,i,nt,
CC1=CC(=C(C#N)C#N)C=C(C)N1CCN1CCN(C(=O)Nc2ccc(Cl)c(Cl)c2)CC1,i,i,41.0,i,26.0,
C=CCOc1ccc(C2NC(=S)NC(c3ccccc3)=C2C(C)=O)cc1OC (stereo not drawn),i,i,i,i,nt,
Cc1csc(NC(=O)c2ccc(COc3ccccc3F)o2)n1,nt,nt,i,nt,nt,
CN(C)c1ccc(P(=O)(Nc2ccccc2)N2CCOCC2)c(NC(=O)c2cccs2)c1 (stereo not drawn),i,i,42,i,19,
SMILES,HNF4A DNA FP,aDG glyco up,NR1D1 modulator,CSN deneddyl inh,Rev-erbA confirm,others
COc1ccc(/C=C2\CCC/C(=C\c3ccc(OC)c(OC)c3OC)C2=O)c(OC)c1OC,i,i,i,i,nt,
CN1/C(=C/c2cccc[n+]2CCO)Sc2ccccc21,i,i,i,i,nt,
C/C=C/c1ccc(O)c(OC)c1,i,i,i,i,nt,
Cc1nnc(NC(=O)c2oc3c(ccc4ccccc43)c2C)s1,i,i,38.7,i,28.5,
COC(=O)c1ccccc1-c1c2ccc(=N)cc-2oc2cc(N)ccc12,i,i,+,i,+,RORg DNA counter=i
O=C(/C=C/c1cn(CC(O)CN2CCCCC2)c2ccccc12)c1ccccc1 (stereo not drawn),i,i,i,i,nt,

# Bioassay records deposited in PubChem by Sanford-Burnham Center for Chemical Genomics.
